Measurements: ChEMBL document CHEMBL4725488, “Dual-Stage Picolinic Acid-Derived Inhibitors of Toxoplasma gondii” (ACS Med Chem Lett, 2020)
In brackets after ≈: the same amount, converted by molar mass. Activity calls are given as the source filed them. The calls are words filed in the database; no cut-off is given here.

What was measured:
Toxoplasma gondii [1] = assay: Antiparasitic activity against Toxoplasma gondii ME49 tachyzoites infected in human HFF-1 cells assessed as inhibition of parasitic growth preincubated for 48 hrs followed by [5,6-3H]uracil addition and measured after 24 hrs by liquid scintillation counting analysis; assay type: functional, organism-based
How it was run: (§1)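 HFF host cells harbouring tachyzoites, or bradyzoites differentiated in vitro by base-mediated maturation, were exposed to compounds in dose–response format. EC50 was the concentration inhibiting 50% of parasites. Tested at least in triplicate (n ≥ 3) unless noted, some in duplicate (n = 2).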

Toxoplasma gondii [2] = assay: Antiparasitic activity against Toxoplasma gondii ME49 bradyzoite infected in human HFF-1 cells assessed as inhibition of parasitic growth preincubated for 48 hrs followed by [5,6-3H]uracil addition and measured after 24 hrs by liquid scintillation counting analysis; assay type: functional, organism-based; how it was run: as §1
[3] = (§2) Cytotoxicity against HFF cells assessed as reduction in cell viability incubated for 72 hrs by Cell titer assay; assay type: cell-based; conditions: human, HFF cells
How it was run: (§3)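 Uninfected HFF cells exposed to compounds for 72 h. CC50 is the concentration that cuts cell viability by 50%. At least triplicate (n ≥ 3) unless noted, some in duplicate.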

[4] = Selectivity index, ratio of CC50 for human HFF cells to EC50 for Toxoplasma gondii ME49 tachyzoites infected in human HFF cells; assay type: toxicity, cell-based
How it was run: (§4)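 Selectivity index computed as CC50 in uninfected HFF cells (72 h exposure) divided by EC50 for the bradyzoite or tachyzoite growth assay run in the same HFF line.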

[5] = Selectivity index, ratio of CC50 for human HFF cells to EC50 for Toxoplasma gondii ME49 bradyzoite infected in human HFF cells; assay type: toxicity, cell-based; how it was run: as §4
[6] = Lipophilicity log D of compound at pH 7.4; assay type: physicochemical; conditions: buffer
How it was run: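 LogD at pH 7.4, determined experimentally.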

[7] = Kinetic aqueous solubility of the compound in pH 7.4; assay type: physicochemical; conditions: buffer, read-out: Kinetic_solubility
How it was run: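 Kinetic aqueous solubility measured at pH 7.4.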

[8] = Stability in CD-1 mouse liver microsomes assessed as parent compound remaining measured after 60 mins by LC-MS method; assay type: ADME, Microsome; conditions: for remaining at 1 h: CD-1, mouse, liver microsomes, read-out: Stabilty; for Stabilty: mouse, microsomes, 1 h
How it was run: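 Mouse microsomes, reported as percent parent compound remaining after 1 h.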

[9] = Stability in CD-1 mouse plasma assessed as parent compound remaining measured after 60 mins by LC-MS/MS method; assay type: ADME, cell-free; conditions: for remaining at 1 h: CD-1, mouse, read-out: Stabilty
How it was run: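 Mouse plasma, reported as percent parent compound remaining after 1 h.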

HFF = assay: as §2; assay type: cell-based; conditions: human, hff, 72 h; how it was run: as §3
[10] = Protein binding in male Balb/c mouse at 15 mg/kg, ip; assay type: ADME, organism-based; conditions: plasma, read-out: PB (converted)
[11] = Ratio of AUC in brain to plasma in male Balb/c mouse at 15 mg/kg, ip; assay type: ADME, organism-based; conditions: read-out: BPR
How it was run: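 Male BALB/c mice given a single 15 mg/kg ip injection as a clear solution of the sodium salt. Plasma sampled at 30 min and 2 h after dosing, brain at 2 h. Terminal mean AUC to 2 h determined for plasma (ng/mL) and brain (ng/g). Brain-to-plasma ratio taken from these AUCs.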

[12] = Concentration at 2 hrs in male Balb/c mouse brain at 15 mg/kg, ip; conditions: in vivo
[13] = Plasma concentration at 2 hrs in male Balb/c mouse plasma at 15 mg/kg, ip; conditions: in vivo
[14] = molecular target: T1, Hexokinase (Toxoplasma gondii) (UniProt Q969A8); assay: Inhibition of hexokinase in Toxoplasma gondii ME49 infected human HFF cells assessed as 13C6-glucose-6-phosphate treated at 6 x EC50 4 hrs postinfection for 5 hrs media changed with [13C6]-glucose; assay type: cell-based
T1 sequence (whole entry): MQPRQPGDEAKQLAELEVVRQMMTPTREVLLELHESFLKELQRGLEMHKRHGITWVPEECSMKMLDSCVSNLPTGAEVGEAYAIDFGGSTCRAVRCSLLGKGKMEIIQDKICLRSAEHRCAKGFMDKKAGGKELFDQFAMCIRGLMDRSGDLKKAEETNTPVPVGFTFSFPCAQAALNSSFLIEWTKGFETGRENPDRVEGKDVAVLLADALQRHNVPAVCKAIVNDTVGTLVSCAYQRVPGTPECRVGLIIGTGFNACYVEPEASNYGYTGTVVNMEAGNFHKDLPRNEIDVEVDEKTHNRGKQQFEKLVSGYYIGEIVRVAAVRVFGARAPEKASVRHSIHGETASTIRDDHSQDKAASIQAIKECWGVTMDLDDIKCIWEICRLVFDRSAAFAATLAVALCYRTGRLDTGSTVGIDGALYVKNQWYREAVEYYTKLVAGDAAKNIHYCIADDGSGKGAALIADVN
How it was run: (§5)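 Infected HFF cells were treated 4 h postinfection with DMSO or compound (2 or 6 × EC50). After 5 h the medium was switched to glucose-free RPMI with 13C6-glucose and labelled for 10 min. Samples were rapidly quenched, processed and analysed by broad-spectrum mass spectrometry for 13C6-glucose-6-phosphate (hexokinase product) against DMSO.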

[15] = molecular target: T1, Hexokinase (Toxoplasma gondii); assay: Inhibition of hexokinase in Toxoplasma gondii ME49 infected human HFF cells assessed as 13C6-glucose-6-phosphate treated at 2 x EC50 4 hrs postinfection for 5 hrs media changed with [13C6]-glucose; assay type: cell-based; how it was run: as §5
Toxoplasma gondii [16] = assay: Ex vivo inhibition of Toxoplasma gondii ME49 bradyzoite isolated from 30 days post infection brain of C57BL/6J mouse transferred to human HFF cells after 3 days using anti-BAG1 by fluorescence assay; assay type: functional; conditions: time 72.0 hrs
How it was run: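 Bradyzoites were harvested from brains of four infected mice 30+ days after infection, purified and transferred to HFF cells. Compound was added at 1, 3 or 6 × EC50 and incubated 3 days against a DMSO control. Monolayers were fixed, labelled with anti-BAG1 antibody against a bradyzoite-specific antigen, and imaged by fluorescence.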

[17] = Permeability of compound by PAMPA-BBB assay; assay type: ADME; conditions: read-out: permeability
How it was run: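 Blood–brain barrier PAMPA, with permeability reported as Pe (10–6 cm/s).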

[18] = HFF cells, read-out: Selectivity ratio

Row | SMILES | EC50 (Toxoplasma gondii [1]; Toxoplasma gondii, ME49, HFF-1) [nM] | EC50 (Toxoplasma gondii [2]; Toxoplasma gondii, ME49, HFF-1) [nM] | CC50 at 72 h [3] [nM] | selectivity ratio [4, 18] | selectivity ratio [5, 18] | further results
1 | COC(=O)c1cnc(Cl)cc1NC(=O)c1ccc(C(C)(C)C)cc1 | 1690 | > 10000 | > 50000 | > 29.6 | > 10 | –
2 | CC(C)(C)c1ccc(C(=O)Nc2cccnc2C(=O)O)cc1 | 1110 | 2160 | 9000 | 8.1 | 4.2 | –
3 | COC(=O)c1ncc(Cl)cc1NC(=O)c1ccc(C(C)(C)C)cc1 | 430 | 570 | > 50000 | > 116 | > 87.7 | logD ([6]; read-out: logD): 5.3; solubility kinetic [7]: < 1.6 µM; remaining at 1 h [8]: 2.7%; remaining at 1 h [9]: 24.7%
4 | CC(C)(C)c1ccc(C(=O)Nc2cc(Cl)cnc2C(=O)[O-])cc1.[Na+] | – | – | – | – | – | EC50 (Toxoplasma gondii [1]; hff-1): 320 nM; EC50 (Toxoplasma gondii [2]; hff-1): 230 nM; CC50 (HFF): 2100 nM; selectivity ratio [4]: 6.6; logD [6]: 2.6; solubility kinetic [7]: 164 µM; Stabilty [8]: 100%; Stabilty ([9]; mouse, 1 h): 88.1%; fraction unbound [10]: 0.005; Kp [11]: 0.1; selectivity ratio [5]: 9.1; brain concentration at 2 h [12]: 816 ng/g; plasma concentration at 2 h [13]: 7883 ng/mL
5 | COc1ccc(C(=O)Nc2cc(Cl)cnc2C(=O)O)cc1 | 7100 | 2410 | > 50000 | > 7 | – | selectivity ratio ([5]; HFF cells, read-out: Selectivity Index): > 20.7
6 | CC(C)(C)c1ccc(C(=O)Nc2cc(Cl)c(-c3ccccc3)cc2C(=O)O)cc1 | 460 | 990 | > 50000 | – | – | logD ([6]; read-out: logD): 5.4; solubility kinetic [7]: 2.7 µM (≈ 1.1 µg/mL); remaining at 1 h [8]: 69.2%; remaining at 1 h [9]: 100%
7 | COc1ccccc1C(=O)Nc1cc(Cl)cnc1C(=O)O | 3500 | 4900 | > 50000 | > 14.3 | > 10.2 | –
8 | CC(C)(C)c1ccc(C(=O)Nc2cc(Cl)c(Br)nc2C(=O)O)cc1 | 3850 | 4090 | > 50000 | > 13 | > 12.2 | –
9 | CC(C)(C)c1ccc(C(=O)Nc2cc(Cl)cnc2-c2nnn[nH]2)cc1 | 800 | 2450 | 1200 | 1.5 | 0.5 | –
10 | CC(C)(C)c1ccc(C(=O)Nc2cc(Cl)cnc2C(=O)O)cc1 [listing 1 of 2 here] | – | – | – | – | – | inhibition [14]: inactive; inhibition [15]: inactive; inhibition (Toxoplasma gondii [16]): Active
11 | CC(C)(C)c1ccc(C(=O)Nc2cc(Cl)cnc2C(=O)O)cc1 [listing 2 of 2 here] | 240 | 350 | 2500 | 10.4 | 7.1 | logD ([6]; read-out: logD): 2.7; solubility kinetic [7]: 33 µM (≈ 11 µg/mL); Stabilty [8]: 75.4%; remaining at 1 h [9]: 98.4%; Papp [17]: 6.9 ×10⁻⁶ cm/s
12 | Cc1ccc(C(=O)Nc2cc(Cl)cnc2C(=O)O)cc1 | 1480 | 1100 | 18200 | 12.3 | 16.5 | –
13 | COc1cccc(C(=O)Nc2cc(Cl)cnc2C(=O)O)c1 | 1820 | 6200 | > 50000 | > 27.5 | > 8.1 | –
14 | O=C(Nc1cc(Cl)cnc1C(=O)O)c1ccccc1 | 2420 | 4470 | > 50000 | > 20.7 | > 11.2 | –
15 | CC(C)(C)c1ccc(C(=O)Nc2ccc(Br)nc2C(=O)O)cc1 | 5140 | 3960 | > 50000 | > 9.7 | > 12.6 | –
16 | CC(C)(C)c1ccc(C(=O)Nc2cc(Cl)c(-c3ccccc3)nc2C(=O)O)cc1 | 560 | 410 | 48200 | 86.1 | 118 | logD ([6]; read-out: logD): 3.9; solubility kinetic [7]: 6.4 µM (≈ 2.62 µg/mL); remaining at 1 h [8]: 85.1%; remaining at 1 h [9]: 97.1%; Papp [17]: 5.4 ×10⁻⁶ cm/s
17 | CC(C)(C)c1ccc(C(=O)Nc2cc(Cl)cnc2C(N)=O)cc1 | > 10000 | > 10000 | > 50000 | – | > 50 | –
18 | CC(C)(C)c1ccc(C(=O)Nc2cc(Cl)ncc2C(=O)O)cc1 | > 10000 | > 10000 | 23600 | – | > 10 | –
